# Screening data from PubChem BioAssay.
# The entries come from a sample that favours hits as a whole.
# UPR CHOP act – activators of apoptotic CHOP UPR arm, primary screen, cell-based, CHO-CHOP luciferase reporter, luminescence, uHTS; activation, % at 10 µM; UPR activation; percent of tunicamycin response over DMSO baseline; AID 449763, 2010; actives 0.34% (n = 330,000);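 active means at 10 µM dose, activation of 40% or more, normalized to positive control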;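 further: 100% = tunicamycin at 10 µg/mL and 0% = DMSO alone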
#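 measured by = luciferase luminescence | assay system = CHO-CHOP cells, stable luciferase reporter of PERK-eIF2a-CHOP signalling | amount = 500 reporter cells seeded per well | timing = 6 h compound exposure at 37 °C after overnight seeding | controls = positive tunicamycin 10 µg/mL, negative DMSO alone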
# CHOP inhibitor – inhibitors of CHOP promoter induction, primary screen, cell-based, unfolded protein response, luciferase reporter; CHO-K1 CHOP-promoter luciferase, tunicamycin-induced, 15-18 h; inhibition, % at 10 µM; actives 3.8% (n = 220,000);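 active means compounds that reduced the stress-induced luciferase reporter signal by more than about 70% of percent inhibition, limit read from the data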;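 further: 0% = tunicamycin plus vehicle and 100% = wells without tunicamycin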
# A1 inh – caspase 3/7 activation in MEF A1-2A-BIM cells, primary screen, A1 inhibitor project, cell-based, luminescence, HTS | actives 0.066% (n = 330,000) | caspase activation, % (concentration not given with the values) | Caspase-Glo 3/7 luminescence, 3 h; percent of clofoctol response, vehicle zero;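 active means over half of replicate activation scores above 10%, or exactly half above 10 with the replicate mean above 10; inconclusive means replicate mean below 10 yet half the replicates above 10; inactive means over half of replicates below 10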
# UPR XBP1 act – activators of adaptive XBP1 UPR arm, primary screen, cell-based, CHO-XBP1 luciferase reporter, luminescence, uHTS; IRE1-XBP1 UPR activation; percent of tunicamycin response, DMSO as zero; activation, % at 20 µM; actives 0.33% (n = 330,000); AID 463104, 2010;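 active means versus positive control, 20 µM dose yields 30% or more activation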;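 further: 100% = tunicamycin at 10 µg/mL and 0% = DMSO only wells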
#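 Material – CHO cell line with stable XBP1 luciferase reporter · Buffer or medium – F12 plus 10% FBS · Compound – single point, 20 µM final compound, 1% DMSO · Schedule – 16-18 h cell attachment at 37 °C, then 6 h compound exposure · Signal – Steady-Glo luminescence read · Benchmarks – high control tunicamycin 10 µg/mL final, low control DMSO vehicle only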
# CHOP inh conf – retest of CHOP induction inhibitors, confirmation, cell-based. inhibition, % at 10 µM. CHO-CHOP promoter luciferase reporter, tunicamycin-induced, luminescence. shares compounds with CHOP inhibitor. AID 504437, 2011. actives 45% (n = 2,100);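 active means mean of three repeat readings of reporter signal inhibition above a set limit, cut at about 70% in these data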;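 further: 0% = tunicamycin plus vehicle and 100% = wells lacking tunicamycin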
# UPR CHOP confirm – activators of apoptotic CHOP UPR arm, confirmation, cell-based, CHO-CHOP luciferase reporter, single concentration. shares compounds with UPR CHOP act. CHO-CHOP cells, CHOP-luciferase reporter luminescence; percent of tunicamycin response, DMSO as zero. activation, % at 10 µM. actives 64% (n = 1,000); in the data active means activation above about 33%;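 further: 0% = DMSO wells and 100% = tunicamycin 10 µg/mL wells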
# UPR XBP1 confirm – IRE1-XBP1 UPR arm activators, confirmation, cell-based, CHO-XBP1 luciferase reporter, luminescence, single concentration. actives 63% (n = 1,000). AID 485299, 2010. shares compounds with UPR XBP1 act. activation, % at 20 µM;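 active means reporter signal at least 30% of the positive control's activation in two or more of four replicate wells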;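 further: plate controls were DMSO negative control for no effect and tunicamycin 10 µg/mL positive control for full effect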
# The depositor's hits bear a star; ? = inconclusive; . = no result given.
SMILES,UPR CHOP act,CHOP inhibitor,A1 inh,UPR XBP1 act,CHOP inh conf,UPR XBP1 confirm,others
Cc1ccc(CC(=O)NCc2cccnc2)cc1,-0.9,-3.7,1.2,-3.3,.,.,
Cc1ccc(OC(C)C(=O)Nc2ccc(Cl)cn2)c([N+](=O)[O-])n1 (configuration not stated),0.1,.,-1.1,1.1,.,.,
O=C(Oc1ccc2ccccc2c1Br)N1CCCCCC1,1.1,29.0,-0.4,-1.1,.,.,
CCOc1cc(NC(=O)CCl)c(OCC)cc1NC(=O)CCl,152.8*,97.6*,0.2,-4.3,79.0*,.,UPR CHOP confirm=87.0*
CC1=NOC(=O)/C1=C/c1ccc(-c2ccc(Cl)cc2)o1,265.2*,108.6*,0.5,-8.8,65.7,.,UPR CHOP confirm=34.0*
CC1CCc2cc(F)ccc2N1C(=O)CSc1nnc2c(n1)[nH]c1ccc(F)cc12 (configuration not stated),2.3,100.9*,0.6,66.9*,110.2*,50.9*,
CCc1ccc(NC(=O)C(CC)Sc2nc3cc4c(cc3c(=O)n2Cc2ccco2)OCO4)cc1 (configuration not stated),96.3*,96.3*,0.5,105.5*,-60.0,127.4*,UPR CHOP confirm=87.7*
O=C(CC1C(=O)NCCN1Cc1cccc(Oc2ccccc2)c1)NCCc1cscn1 (configuration not stated),-2.0,22.9,-0.2,1.6,.,.,
Cc1ccccc1OCc1n(CC(=O)OC2CC(C)CCC2C(C)C)c2ccccc2[n+]1C (configuration not stated),7.2,107.6*,0.2,45.1*,137.2*,22.4,
CC(C)c1ccc(-c2cc(C(=O)N3N=C(C(F)F)CC3(O)C(F)F)c3ccccc3n2)cc1 (configuration not stated),4.4,99.5*,0.1,39.1*,105.1*,13.0,
CCc1ccc(-c2nc(CN3CCC(C(=O)NCCN(CC)c4ccccc4)CC3)c(C)o2)cc1,3.7,98.2*,0.5,56.6*,105.3*,35.2*,
COc1ccc(Cn2c(SCc3cc(C)ccc3C)nc3cc(OC)c(OC)cc3c2=N)cc1,20.0,104.0*,0.8,99.9*,123.1*,66.8*,
COc1cc(CN2CCNC(=O)C2CC(=O)NCCC2=CCCCC2)cc(OC)c1 (configuration not stated),-0.1,9.0,-0.1,0.1,.,.,
CCOC(=O)c1cnc(-n2nc(C)cc2C)nc1NC1CCCCC1,99.4*,106.4*,-0.8,39.6*,116.8*,11.6,UPR CHOP confirm=34.2*
Cc1onc(-c2ccccc2)c1C(=O)NC(=S)NNC(=O)c1ccc(O)cc1O,-0.4,57.2,0.0,-0.4,.,.,
O=c1ccc(-c2ccc(S(=O)(=O)Nc3ccccc3Cl)o2)n[nH]1,-0.7,.,1.0,-9.7,.,.,
CC1CN(S(=O)(=O)c2ccc(C(=O)Nc3nc(-c4cc5ccccc5o4)cs3)cc2)CC(C)O1 (configuration not stated),12.8,106.6*,0.8,48.2*,72.8*,134.1*,
CCCCC(=Nc1ccccc1OC)C1=C(O)CC(c2ccccc2)CC1=O (configuration not stated),2.6,27.9,0.1,-2.5,.,.,
O=c1[nH]c(CN2CCN(Cc3ccccc3)CC2)nc2scc(-c3ccccc3)c12,-1.3,26.5,0.5,-2.3,.,.,
CC(=O)Nc1ccc(NC2=C(Cl)C(=O)c3ccccc3C2=O)cc1,45.3*,103.9*,.,-0.8,-124.8,.,UPR CHOP confirm=19.5
O=C(Cn1cc([N+](=O)[O-])cn1)NCc1ccc(-n2cccn2)cc1,-0.6,-3.6,0.5,-3.5,.,.,
O=C(CCl)c1ccc(Cc2ncc(C(F)(F)F)cc2Cl)s1,168.8*,103.7*,0.8,7.6,-119.0,.,UPR CHOP confirm=169.1*
COc1ccc(N=c2oc3ccc(OC)cc3cc2-c2nc3ccccc3[nH]2)cc1,134.7*,101.9*,-0.2,84.3*,107.0*,132.6*,UPR CHOP confirm=147.0*
O=[N+]([O-])c1nn(-c2ccc3c(c2)OCCO3)n(O)c1=NCc1ccccc1Cl,2.9,-12.5,-6.1,-4.1,.,.,
CCOC(=O)c1c(NC(=O)Cc2cccs2)sc(C(=O)NC2CCCCC2)c1C,9.5,105.9*,0.1,54.6*,74.4*,43.3*,
SMILES,UPR CHOP act,CHOP inhibitor,A1 inh,UPR XBP1 act,CHOP inh conf,UPR XBP1 confirm,others
O=C(OCC(F)(F)C(F)F)c1ccccc1C(=O)Oc1ccc(F)cc1F,-1.3,18.2,0.6,0.3,.,.,
Cc1cc(N2CCN(c3ccc([N+](=O)[O-])c4cccnc34)CC2)c2ccccc2n1,42.1*,104.7*,0.4,104.1*,54.4,62.4*,UPR CHOP confirm=52.5*
O=C(Nc1ccc(-c2nc3ncccc3o2)cc1)c1ccc(Br)o1,4.7,103.3*,-0.7,62.4*,-18.3,3.7,
CC(=O)c1c(C)[nH]c(C(=O)OCC(=O)N(C)C)c1C,-1.1,-26.2,0.2,-0.2,.,.,
CC1=NOC(=O)/C1=C\c1ccc(-c2cc(Cl)ccc2Cl)o1,69.1*,113.5*,2.8,-8.2,-20.3,.,UPR CHOP confirm=-8.9
N#C/C(=C/c1ccc(N2CCCCCC2)o1)c1ccc(Cl)cc1,91.5*,103.3*,1.8,-0.7,30.9,.,UPR CHOP confirm=16.6
Cc1ccccc1OC(C)C(=O)NC1CCCC1 (configuration not stated),-1.8,4.2,0.1,-3.1,.,.,
CCOC(=O)c1nnc(-c2ccccc2)nc1Oc1ccc(Cl)cc1,30.7,105.9*,-0.3,72.1*,-4.1,84.6*,
CCOC(=O)c1ccc(N/C=C2\CCCCC2=O)cc1,-0.1,-26.6,0.2,-3.2,.,.,
COC(=O)c1[nH]nc2c1C(=O)N(C1CCCCC1)C2=O,-2.5,8.1,-0.3,1.2,.,.,
COc1ccc(-n2nnnc2SCC(=O)Nc2ccc3c(c2)OCCO3)cc1OC,-3.0,22.5,-1.2,-2.0,.,.,
Cc1cnc(NC(=O)c2cc3c(C)nn(Cc4ccccc4Cl)c3s2)s1,4.0,104.0*,-0.4,43.2*,8.6,82.0*,
c1cnc(-c2noc(CN3CCN(C4C5CC6CC(C5)CC4C6)CC3)n2)cn1 (configuration not stated),-2.9,17.1,0.2,-1.1,.,.,
CCOC(=O)C1=C(C)NC(C)=C(C(=O)OC)C1c1ccco1 (configuration not stated),3.2,1.8,0.9,2.9,.,.,
CC(C)=CCCC1(C)C=Cc2c(c(C)cc3c2[nH]c2cc(O)ccc23)O1 (configuration not stated),3.5,104.2*,1.1,62.8*,118.7*,66.6*,
COc1ccc(-c2nc(-c3ccc(NC(=O)c4ccc(Br)o4)cc3)no2)cc1OC,29.9,102.9*,0.9,34.6*,109.6*,15.6,
